Results published in ChEMBL document CHEMBL1150072, “Two new bioactive monotetrahydrofuran Annonaceous acetogenins from the bark of Xylopia aromatica” (J Nat Prod, 1994).
≈ marks a conversion by molar mass, not a printed value.

How the values were obtained:
HT-29 = assay: Cytotoxicity against human HT-29 cells after 7 days by MTT assay; type: functional; settings: HT-29, 168 h, read-out: ED50 (the source's name)
Method in brief: (§1)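 Seven-day MTT assay of each compound against the human solid tumour lines A-549 (lung carcinoma), MCF-7 (breast carcinoma) and HT-29 (colon adenocarcinoma), run at a cell culture core laboratory. Adriamycin served as the positive control. Values from separate runs of the cell culture assay were reported apart.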

A549 = assay: Cytotoxicity against human A549 cells after 7 days by MTT assay; type: functional; settings: A549, 168 h, read-out: ED50 (the source's name); method in brief: as §1
MCF7 = assay: Cytotoxicity against human MCF7 cells after 7 days by MTT assay; type: functional; settings: MCF7, 168 h, read-out: ED50 (the source's name); method in brief: as §1
[1] = Toxicity in brine shrimp; type: organism-based; settings: artemia, in vivo

Compound	EC50 (HT-29) [ng/mL]	EC50 (A549) [ng/mL]	EC50 (MCF7) [ng/mL]	LC50 [1] [ng/mL]
COc1cccc2c1C(=O)c1c(O)c3c(c(O)c1C2=O)C[C@@](O)(C(=O)CO)C[C@@H]3O[C@H]1C[C@H](N)[C@H](O)[C@H](C)O1 [DOXORUBICIN]	2.7 (≈ 0.00497 µM)	1.1 (≈ 0.00202 µM)	–	–
CCCCCCCCCC/C=C\CC[C@@H](O)[C@H]1CC[C@H]([C@H](O)CCCCC(O)CCCCC[C@@H](O)CC2=C[C@H](C)OC2=O)O1 (stereo not given in full) [XYLOMATENIN]	< 1	< 1	631 (≈ 1.01 µM)	770 (≈ 1.24 µM)
CCCCCCCCCC/C=C\CC[C@@H](O)[C@H]1CC[C@H]([C@H](O)CCCCCCC(O)CCC[C@@H](O)CC2=C[C@H](C)OC2=O)O1 (stereo not given in full) [XYLOPIEN]	7.26 (≈ 0.0117 µM)	3.64 (≈ 0.00584 µM)	7.11 (≈ 0.0114 µM)	871 (≈ 1.4 µM)
